# Compounds with a hit are over-represented: about 1.9% of the library has one in this group of screens.
# M4 PAM: human M4 muscarinic receptor positive allosteric modulators, primary screen, CHO-K1 cells, Fluo-8 calcium fluorescence; Muscarinic acetylcholine receptor M4 (Homo sapiens), P08173; CHO-K1 hM4/Gqi5, ACh EC20; 0% = ACh EC20, 100% = maximal ACh; activation, % at 3 µM; hit rate 0.4% among 360,000; AID 624126, 2012;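 active means activation above its plate's cutoff, the mean activation of sample wells plus 3 SD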
# M5 ag: human M5 muscarinic receptor agonists, primary screen, CHO-K1 cells, Fluo-8 calcium fluorescence. activation, % at 3 µM. hit rate 0.19% among 360,000. CHO-K1 hM5 cells; 0% DMSO wells, 100% maximal acetylcholine response. Muscarinic acetylcholine receptor M5 (Homo sapiens), P08912;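 active means activation above the run's mean over test compounds plus 3 SD, cut at about 23% in these data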;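 further: signal is peak over basal fluorescence ratio across the kinetic read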
# Target sequence (P08912 whole entry, looked up): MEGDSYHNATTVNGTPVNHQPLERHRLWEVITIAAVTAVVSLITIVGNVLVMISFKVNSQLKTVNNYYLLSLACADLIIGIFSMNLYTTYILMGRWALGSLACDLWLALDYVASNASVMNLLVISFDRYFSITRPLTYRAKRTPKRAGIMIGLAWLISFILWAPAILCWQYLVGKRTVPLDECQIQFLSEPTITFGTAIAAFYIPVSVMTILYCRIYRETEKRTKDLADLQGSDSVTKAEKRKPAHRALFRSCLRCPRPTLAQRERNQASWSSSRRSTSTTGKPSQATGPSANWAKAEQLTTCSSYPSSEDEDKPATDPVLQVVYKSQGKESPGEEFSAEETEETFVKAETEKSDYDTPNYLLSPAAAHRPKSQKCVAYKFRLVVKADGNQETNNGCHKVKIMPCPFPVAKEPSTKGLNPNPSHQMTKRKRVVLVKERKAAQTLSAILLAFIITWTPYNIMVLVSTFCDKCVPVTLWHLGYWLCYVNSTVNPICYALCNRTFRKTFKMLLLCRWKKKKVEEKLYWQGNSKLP
# CHRM4 agonist: human M4 muscarinic receptor agonists, primary screen, CHO-K1 cells, Fluo-8 calcium fluorescence | Muscarinic acetylcholine receptor M4 (Homo sapiens), P08173 | CHO-K1 hM4/Gqi5; vehicle 0%, full acetylcholine response 100% | activation, % at 3 µM | hit rate 0.14% among 360,000;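 active means activation above the run mean over all test wells plus 3 SD, cut at about 32% in these data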;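 further: peak over basal fluorescence ratio per well then scaled between controls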
# M5 antag: human M5 muscarinic receptor antagonists, primary screen, CHO cells, Fluo-8 calcium fluorescence | Muscarinic acetylcholine receptor M5 (Homo sapiens), P08912 | CHO-hM5 cells, ACh EC80 | inhibition, % at 3 µM | hit rate 0.59% among 360,000;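 active means inhibition above a per-plate cutoff, the mean of that plate's test compounds plus 3 SD, cut at about 27% in these data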
# M4 antag: human M4 muscarinic receptor antagonists, primary screen, CHO cells, Fluo-8 calcium fluorescence; AID 624125, 2012; hit rate 0.73% among 360,000; CHO-hM4 cells, ACh EC80; Muscarinic acetylcholine receptor M4 (Homo sapiens), P08173; inhibition, % at 3 µM;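 active means inhibition above its plate's cutoff, the mean inhibition of sample wells plus 3 SD, cut at about 27% in these data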
# CHRM5 PAM: human M5 muscarinic receptor positive allosteric modulators, primary screen, CHO-K1 cells, Fluo-8 calcium fluorescence | hit rate 0.3% among 360,000 | CHO-K1 hM5, ACh EC20 PAM; 0% = ACh EC20, 100% = ACh EC100 | activation, % at 3 µM | Muscarinic acetylcholine receptor M5 (Homo sapiens), P08912;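 active means activation above the run cutoff, the mean activation of all test compounds plus 3 SD, cut at about 18% in these data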
#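 System: CHO-K1 hM5 cells. Reagent: acetylcholine, EC20 level. Compound dosing: single dose, 3 µM nominal final test concentration. Timing: Post-acetylcholine fluorescence recording 140 s. Detection: Fluo-8 calcium fluorescence. Read-out: % activation, ACh-normalized. Benchmarks: ACh EC20 and EC100 wells. Repeats: singlicate, one well per test compound.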
# A number is an active result; . = inactive.
SMILES,M4 PAM,M5 ag,CHRM4 agonist,M5 antag,M4 antag,CHRM5 PAM
CCn1c(=O)c([N+](=O)[O-])c(N2CCOCC2)c2ccccc21,.,.,.,.,.,.
COc1ccc(CN(CCC(c2ccc(F)cc2)C2CCOC(C)(C)C2)C(=O)c2ccco2)cc1 (stereo unspecified),.,.,.,36,30,.
NC(=O)Cn1nnc(-c2ccccc2NC(=O)c2cnccn2)n1,.,.,.,.,.,35
CCOc1ccc(Cl)cc1S(=O)(=O)N1CCC(C(=O)NCc2cccnc2)CC1,.,.,.,.,.,.
c1ccc(-c2csc(Nc3ccccn3)n2)cc1,.,.,.,.,.,.
CN(CC(=O)NCc1ccco1)CC(=O)Nc1c(Cl)cccc1Cl,.,.,.,.,.,18
COc1ccc(S(=O)(=O)N2CCCOC2CNC(=O)C(=O)NC2CCCC2)cc1 (stereo unspecified),.,.,.,.,.,30
O=C(C1CCCCC1)N1CCC2CC1c1cc(-c3ccc4c(c3)OCO4)ccc12 (stereo unspecified),.,.,.,.,.,.
Cc1ccc(NC(=O)c2ccc(-n3cncn3)c([N+](=O)[O-])c2)cc1,.,.,.,.,.,.
COc1ccc(SCCN2CC[C@@H](C(C)(C)C)CCC2=O)cc1,.,.,.,.,.,.
O=C(CCN1CCN(S(=O)(=O)c2ccc(Cl)cc2)CC1)Nc1ccc(F)cc1,.,.,.,.,.,.
CC1(C(=O)Nc2ccc3c(c2)OCCO3)CCN1C(=O)Cc1ccc(-c2ccccc2)cc1 (stereo unspecified),.,.,.,30.1,.,.
C/C(=N\NC(=O)c1cccc(S(=O)(=O)N2CCOCC2)c1)c1ccc(OCC(=O)N(C)C)cc1,.,.,.,.,.,.
COc1ccc(-c2n(CC(=O)OC3CC(C)CCC3C(C)C)c3ccccc3[n+]2C)cc1 (stereo unspecified),.,.,.,40,.,.
CCN(CC)c1ccc(C(=C2C=CC(=[N+](CC)CC)C=C2)c2ccccc2)cc1,.,30,66,85,99,.
O=C(CCc1nnc(-c2ccccc2)o1)c1ccc(Cl)cc1,33,.,.,.,.,.
O=C(c1ccc2c(=O)n3c(nc2c1)CCCCC3)N1CCN(c2ccccc2)CC1,.,.,.,.,.,.
CC(=O)O[C@]1(C(C)=O)CCC2C3C=C(C)C4=CC(=O)CC[C@]4(C)C3CC[C@@]21C (stereo partly specified),.,.,.,.,.,.
Cc1cc(Cl)cc(Cl)c1OCC(=O)NCc1ccco1,.,.,.,.,.,22
Cc1ccccc1C(O)c1cccnc1 (stereo unspecified),.,.,.,.,.,.
COc1ccc(NC2=NCC(Cc3ccc(Br)cc3)S2)cc1 (stereo unspecified),.,.,.,.,29,.
COc1cc2c(cc1OC)CN(CC(=O)NC(=O)NC1CCCCC1)CC2,.,.,.,.,.,.
Cc1ccc(NC(=O)CN(C)C(=O)c2cc(S(=O)(=O)N(C)C)ccc2N2CCCC2)cc1,.,.,.,.,.,.
S=C(NCCc1ccccc1)N1CCCC1,.,.,.,.,.,.
Cc1nc2nc(SCC(=O)NCCCN3CCCC(C)C3)nn2c(C)c1Cc1ccccc1Cl (stereo unspecified),.,.,.,.,31.3,.
SMILES,M4 PAM,M5 ag,CHRM4 agonist,M5 antag,M4 antag,CHRM5 PAM
CO[C@@]1(NC(=O)C2SC(=C(C(N)=O)C(=O)O)S2)C(=O)N2C(C(=O)O)=C(CSc3nnnn3C)CS[C@@H]21 (stereo partly specified),.,.,.,.,43,.
CC1(C(=O)NS(=O)(=O)c2ccc(Cl)s2)CCN1C(=O)Cc1ccccc1Cl (stereo unspecified),.,.,.,.,.,.
OCCC1CN(Cc2c(F)cccc2Cl)CCN1C1CCCC1 (stereo unspecified),.,.,.,.,26,.
Cc1ccc(N2C(=O)CS(=O)C(c3ccccc3)C2=O)cc1C (stereo unspecified),.,.,.,28,.,.
Cc1nc(C(=O)N/N=C/c2[nH]ncc2Br)cs1,.,.,.,.,.,.
CCC(C)NC(=O)C1c2ccccc2C(=O)N1Cc1ccc(F)cc1 (stereo unspecified),.,.,.,.,.,.
Cc1c(Cl)cccc1NC(=S)N(CCCN1CCOCC1)Cc1cccs1,.,.,.,.,56,.
COc1cc(CNCCc2ccccc2)cc(Cl)c1OCc1ccccc1,.,.,.,.,27,.
CCOc1cccc(OCCCCN2CCCCC2)c1,.,.,.,.,57,.
O=C(CN1CCN(c2ccccc2)CC1)Nc1ccc2c(c1)CCC2,21,.,.,.,.,.
O=C(CN1CCN(C(c2ccccc2)c2ccccc2)CC1)N1CCOCC1,.,.,.,.,37,.
O=C(Cn1c(=O)n(-c2cccc(Cl)c2)c(=O)n1CC(=O)N1CCCCC1)N1CCCCC1,.,.,.,.,.,.
CCN1CCc2c(sc(NC(=O)Nc3ccc(Cl)c(Cl)c3)c2C(N)=O)C1,.,77,124,58,51,.
O=C(c1ccc(S(=O)(=O)c2cccc(Cl)c2)c([N+](=O)[O-])c1)N1CCN(c2ccccn2)CC1,.,.,.,52,44,.
CCOc1ccc(NC(=O)C2=NN(c3ccccc3)C(=O)CC2)cc1S(=O)(=O)N1CCCCC1,.,.,.,.,.,.
O=C(Cc1ccccc1)Nc1nnc(-c2cccc([N+](=O)[O-])c2)s1,35,.,.,.,.,.
Cc1ccc(S(=O)(=O)NCc2ccccc2Br)cc1,.,.,.,.,.,.
O=C(CCl)N(c1ccc(Cl)cc1)c1c[nH]c2ccccc12,.,.,.,.,35,.
C[N+](C)(C)C/C=C1/COCO1,.,100,42,92,.,.
CCOC(=O)C1(C)CCCCN1C(=O)c1cccnc1 (stereo unspecified),19,.,.,.,.,.
COCCNC(=O)C1CCCN(C(=O)c2ccc3ccccc3n2)CC1 (stereo unspecified),.,.,.,.,.,.
O=C(Nc1cccnc1)c1ccc(-c2ccccc2)cc1,.,.,.,.,.,.
COC(=O)Nc1nncs1,.,.,.,.,.,.
O=C(NCC1CCCN1S(=O)(=O)c1cccs1)c1cccc([N+](=O)[O-])c1 (stereo unspecified),.,.,.,.,.,.

# Source: PubChem BioAssay (The Scripps Research Institute Molecular Screening Center)
